{"source": "ChEMBL document CHEMBL4715824", "about": "“Chemical Proteomic Characterization of a Covalent KRASG12C Inhibitor” (ACS Med Chem Lett, 2018)", "key": {"[1]": {"target": "Fatty acid-binding protein 5 (Homo sapiens) (UniProt Q01469)", "experiment": "(§1) Covalent binding affinity to FABP5 at Cys67 residue in human NCI-H358 cells assessed as log2 H/L ratio at 10 uM pretreated for 3 hrs followed by N-(((6S,7R)-7-(4-chloro-3-fluorophenyl)-1,4-oxazepan-6-yl)methyl)-2-hydroxyacetamide treatment for 3 hrs by competitive TMT click chemistry pull-down experiment based LC-MS/MS analysis", "format": "cell-based", "settings": "time 6.0 hrs", "procedure,_shortened": "(§2)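 H358 cells were pretreated with DMSO (n = 3) or 10 μM compound for 3 h, then 2 μM alkyne probe was added for another 3 h. Cells were lysed, clicked onto azide-agarose resin, digested, TMT-labelled and pooled. The pool was fractionated by high-pH HPLC and each fraction run twice by 60 min low-pH nano LC-MS/MS. Readout was log2 compound/DMSO normalized reporter intensity, with a least-squares means test and FDR adjustment.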"}, "NCI-H23": {"tested_on": "NCI-H23", "experiment": "Antiproliferative activity against human NCI-H23 cells harboring KRAS G12C mutant assessed as reduction in cell viability", "format": "functional, cell-based"}, "GTPase KRas": {"target": "GTPase KRas (Homo sapiens, UniProt P01116, G12C)", "experiment": "Covalent binding affinity to KRAS G12C mutant at Cys12 residue in human NCI-H358 cells assessed as reduction of log2 H/L ratio for tryptic peptide […] incubated for 4 hrs followed by cell lysis and subsequently labelled with light thiol probe N-((S)-18-iodo-11-isopropyl-10,13,17-trioxo-3,6-dioxa-9,12,16-triazaoctadecyl)-6-((4R,5S)-5-methyl-2-oxoimidazolidin-4-yl)hexanamide and heavy thiol probe 4 for 1 hr under dark conditions followed by tryptic digestion for overnight and measured by ABPP target occupancy based UHPLC Q-SIM MS analysis", "procedure,_shortened": "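Target occupancy: H358 cells were treated 4 h with DMSO, 0.08, 0.4, 2 or 10 μM, each paired with DMSO controls, in duplicate. Lysates were labelled heavy (treated) or light (control) with thiol probe, combined, trypsinized and streptavidin-enriched. The LVVVGAC*GVGK peptide pair was measured by UHPLC Q-SIM, with AUC H/L as occupancy. Each point averaged four MS injections, and IC50 came from the concentration-response curve.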"}, "[2]": {"target": "T1, Reticulon-4 (Homo sapiens) (UniProt Q9NQC3)", "T1 sequence (whole entry)": "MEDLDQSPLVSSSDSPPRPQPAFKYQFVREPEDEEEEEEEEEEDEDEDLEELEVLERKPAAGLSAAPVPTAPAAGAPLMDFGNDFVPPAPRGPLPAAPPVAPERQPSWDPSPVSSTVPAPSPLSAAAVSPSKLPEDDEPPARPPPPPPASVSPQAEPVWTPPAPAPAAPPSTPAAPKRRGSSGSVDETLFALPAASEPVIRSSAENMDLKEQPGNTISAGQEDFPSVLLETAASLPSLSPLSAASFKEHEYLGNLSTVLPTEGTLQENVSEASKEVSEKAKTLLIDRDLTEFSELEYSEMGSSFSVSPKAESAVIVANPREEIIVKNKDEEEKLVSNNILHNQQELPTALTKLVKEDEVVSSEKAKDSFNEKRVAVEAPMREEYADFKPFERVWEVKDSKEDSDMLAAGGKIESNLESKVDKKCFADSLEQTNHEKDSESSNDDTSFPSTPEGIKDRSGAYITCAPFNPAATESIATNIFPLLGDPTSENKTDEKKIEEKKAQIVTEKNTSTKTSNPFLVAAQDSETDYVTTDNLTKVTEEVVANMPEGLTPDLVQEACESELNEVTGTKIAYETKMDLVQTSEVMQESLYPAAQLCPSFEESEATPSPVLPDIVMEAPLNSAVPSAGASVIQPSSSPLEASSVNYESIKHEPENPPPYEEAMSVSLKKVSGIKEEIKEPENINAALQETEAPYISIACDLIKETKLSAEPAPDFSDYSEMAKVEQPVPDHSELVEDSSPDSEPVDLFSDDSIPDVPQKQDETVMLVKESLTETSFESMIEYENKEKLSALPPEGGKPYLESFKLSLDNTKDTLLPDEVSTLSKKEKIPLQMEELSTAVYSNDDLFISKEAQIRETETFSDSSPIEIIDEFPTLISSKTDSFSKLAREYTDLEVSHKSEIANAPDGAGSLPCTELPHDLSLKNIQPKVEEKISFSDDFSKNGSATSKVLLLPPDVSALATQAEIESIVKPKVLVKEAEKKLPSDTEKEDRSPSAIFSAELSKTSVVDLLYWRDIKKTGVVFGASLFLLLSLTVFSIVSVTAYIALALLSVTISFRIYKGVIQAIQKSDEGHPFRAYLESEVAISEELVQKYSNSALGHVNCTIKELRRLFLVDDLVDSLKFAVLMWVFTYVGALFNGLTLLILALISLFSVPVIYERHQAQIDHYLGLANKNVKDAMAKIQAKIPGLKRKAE", "experiment": "as §1, with “RTN4” for “FABP5”, “Cys1101” for “Cys67”", "format": "cell-based", "settings": "time 6.0 hrs", "procedure,_shortened": "as §2"}, "[3]": {"tested_on": "GTPase KRas (Homo sapiens), P01116 [G12C]", "experiment": "Covalent binding affinity to KRAS G12C mutant at Cys12 residue in human NCI-H358 cells assessed as reduction of log2 H/L ratio for tryptic peptide LVVVGACGVGK at 2 uM incubated for 4 hrs followed by cell lysis and subsequently labelled with light thiol probe N-((S)-18-iodo-11-isopropyl-10,13,17-trio …", "format": "cell-based"}, "[4]": {"tested_on": "GTPase KRas (Homo sapiens), P01116 [G12C]", "experiment": "as §1, with “KRAS G12C mutant” for “FABP5”, “Cys12” for “Cys67”", "format": "cell-based", "settings": "time 6.0 hrs", "procedure,_shortened": "as §2"}, "NCI-H358": {"tested_on": "NCI-H358", "experiment": "Antiproliferative activity against human NCI-H358 cells harboring KRAS G12C mutant assessed as reduction in cell viability", "format": "functional, cell-based"}, "[5]": {"target": "T2, Peroxiredoxin-like 2A (Homo sapiens) (UniProt Q9BRX8)", "T2 sequence (whole entry)": "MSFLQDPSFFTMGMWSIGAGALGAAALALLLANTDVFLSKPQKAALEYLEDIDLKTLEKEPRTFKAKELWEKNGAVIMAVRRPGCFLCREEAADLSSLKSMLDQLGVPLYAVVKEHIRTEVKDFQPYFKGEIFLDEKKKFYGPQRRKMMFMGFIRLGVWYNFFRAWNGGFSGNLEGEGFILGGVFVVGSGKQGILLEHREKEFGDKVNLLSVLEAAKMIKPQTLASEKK", "experiment": "as §1, with “FAM213A” for “FABP5 at Cys67 residue”", "format": "cell-based", "settings": "time 6.0 hrs", "procedure,_shortened": "as §2"}, "[6]": {"target": "T2, Peroxiredoxin-like 2A (Homo sapiens)", "experiment": "Covalent binding affinity to FAM213A in human NCI-H358 cells incubated for 4 hrs followed by cell lysis and subsequently labelled with light thiol probe N-((S)-18-iodo-11-isopropyl-10,13,17-trioxo-3,6-dioxa-9,12,16-triazaoctadecyl)-6-((4R,5S)-5-methyl-2-oxoimidazolidin-4-yl)hexanamide and heavy thiol probe 4 for 1 hr under dark conditions followed by tryptic digestion for overnight and measured by discovery ABPP based nano LC-MS/MS analysis"}, "[7]": {"target": "T3, Retinaldehyde dehydrogenase 3 (Homo sapiens) (UniProt P47895)", "T3 sequence (whole entry)": "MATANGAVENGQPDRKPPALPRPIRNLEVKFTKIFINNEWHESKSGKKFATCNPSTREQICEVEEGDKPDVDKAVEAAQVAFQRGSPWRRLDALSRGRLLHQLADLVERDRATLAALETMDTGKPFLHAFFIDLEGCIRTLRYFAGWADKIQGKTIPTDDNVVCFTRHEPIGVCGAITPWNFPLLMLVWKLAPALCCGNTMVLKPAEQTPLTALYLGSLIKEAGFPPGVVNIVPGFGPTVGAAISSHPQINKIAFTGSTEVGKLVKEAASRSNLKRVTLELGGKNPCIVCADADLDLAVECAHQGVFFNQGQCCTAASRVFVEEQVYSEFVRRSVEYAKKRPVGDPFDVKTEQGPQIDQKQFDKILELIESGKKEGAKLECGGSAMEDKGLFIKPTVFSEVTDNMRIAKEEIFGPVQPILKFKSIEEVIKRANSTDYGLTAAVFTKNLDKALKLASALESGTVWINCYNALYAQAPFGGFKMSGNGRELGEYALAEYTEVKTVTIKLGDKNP", "experiment": "as §1, with “ALDH1A3” for “FABP5”, “Cys52” for “Cys67”", "format": "cell-based", "settings": "time 6.0 hrs", "procedure,_shortened": "as §2"}, "[8]": {"target": "T4, Synaptic vesicle membrane protein VAT-1 homolog (Homo sapiens, UniProt Q99536)", "T4 sequence (Q99536 whole entry)": "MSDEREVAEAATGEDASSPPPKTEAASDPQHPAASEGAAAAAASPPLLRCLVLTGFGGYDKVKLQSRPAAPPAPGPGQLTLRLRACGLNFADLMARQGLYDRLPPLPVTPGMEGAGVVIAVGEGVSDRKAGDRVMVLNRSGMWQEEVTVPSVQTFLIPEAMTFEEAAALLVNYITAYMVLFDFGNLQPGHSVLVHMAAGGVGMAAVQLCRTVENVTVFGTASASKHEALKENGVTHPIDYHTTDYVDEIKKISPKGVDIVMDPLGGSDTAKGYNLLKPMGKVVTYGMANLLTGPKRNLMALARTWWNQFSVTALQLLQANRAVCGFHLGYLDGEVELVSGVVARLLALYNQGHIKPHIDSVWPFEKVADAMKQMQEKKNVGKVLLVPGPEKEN", "experiment": "Covalent binding affinity to VAT1 at Cys residue in human NCI-H358 cells assessed as reduction of log2 H/L ratio for tryptic peptide […] incubated for 4 hrs followed by cell lysis and subsequently labelled with light thiol probe N-((S)-18-iodo-11-isopropyl-10,13,17-trioxo-3,6-dioxa-9,12,16-triazaoctadecyl)-6-((4R,5S)-5-methyl-2-oxoimidazolidin-4-yl)hexanamide and heavy thiol probe 4 for 1 hr under dark conditions followed by tryptic digestion for overnight and measured by discovery ABPP based nano LC-MS/MS analysis", "procedure,_shortened": "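H358 cells were treated 4 h with DMSO, 0.08, 0.4, 2 or 10 μM, each paired with DMSO control cells, in biological duplicate. After lysis and denaturation, treated lysate took heavy thiol probe and control lysate took light probe. Lysates were combined equally, and probe-labelled tryptic peptides were streptavidin-enriched. Peptides were run twice by 180 min data-dependent nano LC-MS/MS. Hits needed log2 H/L below −0.776 (3σ) plus a dose-dependent decrease.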"}, "Homo sapiens": {"organism": "Homo sapiens", "experiment": "Covalent inhibition of GDP bound His-tagged KRAS G12C/C51L/C80L/C118S mutant (1 to 169 residues) (unknown origin) expressed in Escherichia coli assessed as enzyme-compound adduct formation at Cys12 residue by measuring ratio of Kinact/Ki measured up to 20 mins by mass spectrometry analysis relative to ARS-853", "settings": "time min <=20"}}, "note": "The source made the active and inactive calls. No cut-off for these calls is given here.", "data": [{"molecule": "C=CC(=O)N1CCN(c2ncnc3c(F)c(-c4c(O)cccc4F)c(Cl)cc23)CC1", "values": [{"measurement": "Ratio", "setting": "[1]", "result": -1.3}, {"measurement": "IC50", "setting": "NCI-H23", "result": 700, "unit": "nM"}, {"measurement": "IC50", "setting": "GTPase KRas", "result": 1800, "unit": "nM"}, {"measurement": "Ratio", "setting": "[2]", "result": -0.4}, {"measurement": "Activity", "setting": "[3]", "result": "Active"}, {"measurement": "Ratio", "setting": "[4]", "result": -1.8}, {"measurement": "IC50", "setting": "NCI-H358", "result": 640, "unit": "nM"}, {"measurement": "Ratio", "setting": "[5]", "result": -1.7}, {"measurement": "Activity", "setting": "[6]", "result": "inactive"}, {"measurement": "Ratio", "setting": "[7]", "result": -1.1}, {"measurement": "IC50", "setting": "[8]", "result": 4480, "unit": "nM"}, {"measurement": "fold change (FC)", "setting": "Homo sapiens", "result": 6}]}]}
